Measurements: paper PMC6634314 (Cell chemical biology, 2019)

Legend:
[1] = target: MAPK3 (Homo sapiens, UniProt P27361); assay: mass shift assay; type: binding; conditions: incubated 4 and 24h
In short: (§1)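 Kinase protein at 0.12 mM in 10 mM HEPES pH 7.5, 500 mM NaCl, incubated with 0.2 mM test compound at 4°C for 4 h and 24 h. Samples were diluted in 0.1% formic acid and desalted on a C3 pre-column. ESI-TOF was run in positive mode at 120 V, and intact mass was obtained by deconvolution to detect the adduct.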

[2] = test system: EPHB2; assay: MIB washout assay; type: binding, Human; conditions: H23 cells, 1 μM 4h, MIB pulldown ratio SM1-71/SM1-71-R
[3] = test system: PIK3R4; assay: MIB washout assay; type: binding, Human; conditions: H23 cells, 1 μM 4h, MIB pulldown ratio SM1-71/SM1-71-R
[4] = target: T1, AAK1 (Homo sapiens, UniProt Q2M2I8); assay: MIB washout assay; type: binding; conditions: H23 cells, 1 μM 4h, MIB pulldown ratio SM1-71/SM1-71-R
[5] = test system: PTK2; assay: MIB washout assay; type: binding, Human
[6] = test system: Calu-6-KRAS^Q61K; assay: proliferation assay; type: cell-based, Human; conditions: Calu-6-KRAS^Q61K cells (Fig. S2)
In short: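 NSCLC lines were mycoplasma-tested and treated with various concentrations of test compound for 72 h. Cell viability was then measured by CellTiter-Glo luminescence.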

[7] = target: SRC (Homo sapiens, UniProt P12931); assay: MIB washout assay; type: binding; conditions: H23 cells, 1 μM 4h, MIB pulldown ratio SM1-71/SM1-71-R
[8] = test system: ACVR1; assay: MIB washout assay; type: binding, Human
[9] = test system: MAP2K2; assay: MIB washout assay; type: binding, Human; conditions: H23 cells, 1 μM 4h, MIB pulldown ratio SM1-71/SM1-71-R
[10] = test system: HCK; assay: MIB washout assay; type: binding, Human; conditions: H23 cells, 1 μM 4h, MIB pulldown ratio SM1-71/SM1-71-R
[11] = test system: FGFR1; assay: MIB washout assay; type: binding, Human; conditions: H23 cells, 1 μM 4h, MIB pulldown ratio SM1-71/SM1-71-R
[12] = test system: TGFBR1; assay: MIB washout assay; type: binding, Human; conditions: H23 cells, 1 μM 4h, MIB pulldown ratio SM1-71/SM1-71-R
[13] = target: BMP2K (Homo sapiens, UniProt Q9NSY1); assay: MIB washout assay; type: binding; conditions: H23 cells, 1 μM 4h, MIB pulldown ratio SM1-71/SM1-71-R
[14] = test system: DDR1; assay: MIB washout assay; type: binding, Human; conditions: H23 cells, 1 μM 4h, MIB pulldown ratio SM1-71/SM1-71-R
[15] = test system: MARK2; assay: MIB washout assay; type: binding, Human; conditions: H23 cells, 1 μM 4h, MIB pulldown ratio SM1-71/SM1-71-R
[16] = test system: CSNK1D; assay: MIB washout assay; type: binding, Human; conditions: H23 cells, 1 μM 4h, MIB pulldown ratio SM1-71/SM1-71-R
[17] = target: MAP2K7 (Homo sapiens, UniProt O14733); assay: mass shift assay; type: binding; conditions: incubated 4 and 24h
In short: as §1

[18] = test system: INSR; assay: MIB washout assay; type: binding, Human; conditions: H23 cells, 1 μM 4h, MIB pulldown ratio SM1-71/SM1-71-R
[19] = test system: AGK; assay: MIB washout assay; type: binding, Human; conditions: H23 cells, 1 μM 4h, MIB pulldown ratio SM1-71/SM1-71-R
[20] = target: T1, AAK1; assay: MIB dose-dependent kinase inhibition assay; type: binding; conditions: read-out: IC50 in the MIB assay, H23 cell lysate, overnight 4°C
[21] = test system: MAPK1; assay: MIB washout assay; type: binding, Human; conditions: H23 cells, 1 μM 4h, MIB pulldown ratio SM1-71/SM1-71-R
[22] = target: MAP2K2 (Homo sapiens, UniProt P36507); assay: mass shift assay; type: binding; conditions: incubated 4 and 24h
In short: as §1

[23] = target: MAP2K1 (Homo sapiens, UniProt Q02750); assay: mass shift assay; type: binding; conditions: incubated 4 and 24h
In short: as §1

[24] = H23 cells, 1 μM 4h, 0h post-washout, MIB pulldown ratio SM1-71/SM1-71-R
[25] = H23 cells, 1 μM 4h, 6h post-washout, MIB pulldown ratio SM1-71/SM1-71-R

T1 sequence (Q2M2I8 whole entry): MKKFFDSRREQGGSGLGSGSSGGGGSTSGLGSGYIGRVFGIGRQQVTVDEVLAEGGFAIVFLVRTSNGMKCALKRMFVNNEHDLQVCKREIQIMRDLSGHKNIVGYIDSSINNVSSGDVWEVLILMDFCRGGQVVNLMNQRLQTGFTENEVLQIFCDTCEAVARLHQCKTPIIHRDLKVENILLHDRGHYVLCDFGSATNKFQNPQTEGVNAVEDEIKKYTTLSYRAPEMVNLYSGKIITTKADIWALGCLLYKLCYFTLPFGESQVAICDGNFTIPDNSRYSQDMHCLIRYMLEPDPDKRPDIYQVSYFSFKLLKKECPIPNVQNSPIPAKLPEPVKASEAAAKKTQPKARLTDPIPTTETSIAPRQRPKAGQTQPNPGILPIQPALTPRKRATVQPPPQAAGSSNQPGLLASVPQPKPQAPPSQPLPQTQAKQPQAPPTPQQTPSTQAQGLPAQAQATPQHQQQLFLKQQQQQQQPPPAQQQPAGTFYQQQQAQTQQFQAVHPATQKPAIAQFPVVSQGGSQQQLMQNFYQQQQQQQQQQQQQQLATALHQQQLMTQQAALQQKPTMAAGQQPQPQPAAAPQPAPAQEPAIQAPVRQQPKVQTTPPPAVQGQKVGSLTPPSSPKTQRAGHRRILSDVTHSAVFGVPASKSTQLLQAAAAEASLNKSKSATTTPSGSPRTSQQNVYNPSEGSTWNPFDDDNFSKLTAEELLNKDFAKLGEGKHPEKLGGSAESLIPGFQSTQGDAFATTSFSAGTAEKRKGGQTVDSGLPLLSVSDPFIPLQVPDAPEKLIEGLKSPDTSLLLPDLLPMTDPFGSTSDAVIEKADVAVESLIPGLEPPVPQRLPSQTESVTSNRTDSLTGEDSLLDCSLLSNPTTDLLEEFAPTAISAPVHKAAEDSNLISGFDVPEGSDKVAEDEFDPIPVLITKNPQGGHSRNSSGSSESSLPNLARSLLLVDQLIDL
Sequence of BMP2K (Q9NSY1 whole entry): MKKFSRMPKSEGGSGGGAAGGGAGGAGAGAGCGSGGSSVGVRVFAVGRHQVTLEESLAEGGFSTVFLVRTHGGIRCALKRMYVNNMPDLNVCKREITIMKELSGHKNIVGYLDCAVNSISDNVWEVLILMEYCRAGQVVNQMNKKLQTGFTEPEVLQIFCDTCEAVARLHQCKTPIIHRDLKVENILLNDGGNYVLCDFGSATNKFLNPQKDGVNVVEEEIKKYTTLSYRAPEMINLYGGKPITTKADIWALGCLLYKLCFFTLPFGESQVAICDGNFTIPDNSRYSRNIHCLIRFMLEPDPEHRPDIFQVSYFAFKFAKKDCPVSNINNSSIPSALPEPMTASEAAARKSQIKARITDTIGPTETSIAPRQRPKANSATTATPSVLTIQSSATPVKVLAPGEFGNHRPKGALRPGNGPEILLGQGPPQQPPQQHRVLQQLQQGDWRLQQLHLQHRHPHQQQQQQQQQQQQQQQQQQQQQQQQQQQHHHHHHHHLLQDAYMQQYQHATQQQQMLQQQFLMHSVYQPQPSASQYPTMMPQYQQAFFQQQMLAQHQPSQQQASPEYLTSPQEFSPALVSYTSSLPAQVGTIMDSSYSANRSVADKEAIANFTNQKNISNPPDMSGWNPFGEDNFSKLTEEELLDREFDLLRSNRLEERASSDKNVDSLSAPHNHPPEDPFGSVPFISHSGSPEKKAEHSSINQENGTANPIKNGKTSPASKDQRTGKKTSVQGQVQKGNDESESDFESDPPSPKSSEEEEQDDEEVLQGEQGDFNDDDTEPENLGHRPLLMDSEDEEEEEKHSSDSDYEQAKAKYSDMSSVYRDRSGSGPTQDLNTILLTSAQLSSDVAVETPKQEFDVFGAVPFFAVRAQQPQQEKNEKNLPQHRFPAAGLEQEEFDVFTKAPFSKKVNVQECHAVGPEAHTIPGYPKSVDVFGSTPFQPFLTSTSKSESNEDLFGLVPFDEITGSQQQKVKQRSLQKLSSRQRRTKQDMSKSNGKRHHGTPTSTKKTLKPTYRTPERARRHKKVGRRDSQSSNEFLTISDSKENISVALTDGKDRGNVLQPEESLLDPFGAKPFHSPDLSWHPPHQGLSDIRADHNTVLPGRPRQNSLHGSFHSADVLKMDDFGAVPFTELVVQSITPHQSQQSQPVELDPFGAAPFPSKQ
Sequence of SRC (P12931 whole entry): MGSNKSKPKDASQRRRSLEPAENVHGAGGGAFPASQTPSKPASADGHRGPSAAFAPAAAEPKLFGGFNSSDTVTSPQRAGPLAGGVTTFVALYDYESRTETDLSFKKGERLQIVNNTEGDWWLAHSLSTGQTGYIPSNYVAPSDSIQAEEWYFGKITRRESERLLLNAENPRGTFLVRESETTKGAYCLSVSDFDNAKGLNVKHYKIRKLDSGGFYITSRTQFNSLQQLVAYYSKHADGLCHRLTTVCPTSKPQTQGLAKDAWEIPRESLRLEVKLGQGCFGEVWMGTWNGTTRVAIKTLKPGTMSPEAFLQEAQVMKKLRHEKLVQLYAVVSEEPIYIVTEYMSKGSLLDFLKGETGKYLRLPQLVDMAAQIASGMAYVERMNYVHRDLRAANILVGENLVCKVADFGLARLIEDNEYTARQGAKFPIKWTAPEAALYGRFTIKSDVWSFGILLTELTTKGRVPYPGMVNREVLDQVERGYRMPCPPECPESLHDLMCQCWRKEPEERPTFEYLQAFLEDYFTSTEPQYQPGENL
Sequence of MAP2K7 (O14733 whole entry, species assumed): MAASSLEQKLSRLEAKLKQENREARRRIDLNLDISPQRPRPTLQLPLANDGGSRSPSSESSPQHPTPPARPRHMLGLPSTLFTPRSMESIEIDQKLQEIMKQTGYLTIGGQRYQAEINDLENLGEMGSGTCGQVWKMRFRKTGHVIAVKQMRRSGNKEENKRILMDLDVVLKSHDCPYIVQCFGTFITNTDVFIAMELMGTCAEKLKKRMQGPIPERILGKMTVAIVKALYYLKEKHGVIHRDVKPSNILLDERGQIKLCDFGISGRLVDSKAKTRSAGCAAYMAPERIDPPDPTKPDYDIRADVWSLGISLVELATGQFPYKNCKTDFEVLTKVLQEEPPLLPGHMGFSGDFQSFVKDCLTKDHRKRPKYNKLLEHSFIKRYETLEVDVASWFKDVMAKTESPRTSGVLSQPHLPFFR
Sequence of MAP2K2 (Homo sapiens, UniProt P36507) (P36507 whole entry, species assumed): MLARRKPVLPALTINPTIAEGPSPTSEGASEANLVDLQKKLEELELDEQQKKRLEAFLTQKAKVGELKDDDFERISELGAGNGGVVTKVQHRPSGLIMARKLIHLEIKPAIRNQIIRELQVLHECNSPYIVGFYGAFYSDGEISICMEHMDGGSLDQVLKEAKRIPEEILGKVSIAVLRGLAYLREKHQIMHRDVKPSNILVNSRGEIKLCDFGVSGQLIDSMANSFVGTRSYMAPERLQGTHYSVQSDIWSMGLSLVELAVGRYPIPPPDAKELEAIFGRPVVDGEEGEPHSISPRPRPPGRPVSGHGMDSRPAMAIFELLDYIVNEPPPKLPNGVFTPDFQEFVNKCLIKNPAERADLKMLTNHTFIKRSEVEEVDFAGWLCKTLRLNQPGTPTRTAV
Sequence of MAP2K1 (Q02750 whole entry, species assumed): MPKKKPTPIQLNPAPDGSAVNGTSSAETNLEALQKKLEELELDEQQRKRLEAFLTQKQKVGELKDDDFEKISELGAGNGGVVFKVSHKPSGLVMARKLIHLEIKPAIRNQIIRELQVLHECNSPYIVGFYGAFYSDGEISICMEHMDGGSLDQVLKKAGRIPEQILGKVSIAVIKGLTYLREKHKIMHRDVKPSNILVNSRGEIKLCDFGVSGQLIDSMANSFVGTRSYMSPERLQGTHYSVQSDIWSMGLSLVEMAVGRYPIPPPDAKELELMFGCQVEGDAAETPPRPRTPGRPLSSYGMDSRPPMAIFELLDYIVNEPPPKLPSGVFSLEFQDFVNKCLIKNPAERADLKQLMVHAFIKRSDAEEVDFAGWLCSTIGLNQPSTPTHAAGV
Sequence of MAPK3 (P27361 whole entry): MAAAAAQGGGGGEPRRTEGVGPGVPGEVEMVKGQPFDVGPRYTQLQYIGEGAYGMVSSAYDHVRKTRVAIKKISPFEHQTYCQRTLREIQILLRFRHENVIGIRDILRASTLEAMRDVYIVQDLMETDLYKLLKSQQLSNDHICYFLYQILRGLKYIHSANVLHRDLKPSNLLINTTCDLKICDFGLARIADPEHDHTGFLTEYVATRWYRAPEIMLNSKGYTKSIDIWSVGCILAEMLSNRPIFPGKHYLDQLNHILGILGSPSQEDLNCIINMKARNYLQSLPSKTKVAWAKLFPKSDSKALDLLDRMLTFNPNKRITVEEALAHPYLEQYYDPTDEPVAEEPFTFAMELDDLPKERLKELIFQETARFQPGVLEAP

With C=CC(=O)Nc1ccccc1Nc1nc(Nc2ccc(N3CCN(C)CC3)cc2)ncc1Cl [SM1-71] the “covalent adduct formation (mass shift)” value [1] was “formed covalent adducts”, the BI-0h ([2]; 0h post-washout) was 0.7 and the BI-6h ([2]; 6h post-washout) was 0.5. The BI-0h ([3]; 0h post-washout) was 0.36, the BI-6h ([3]; 6h post-washout) was 0.47 and the BI-0h ([4]; 0h post-washout) was 0.27. For the same compound, the BI-6h ([4]; 6h post-washout) was 0.32, the BI-0h [5, 24] was 1.3 and the BI-6h [5, 25] was 1.12. For the same compound, the Binding ([5]; class from BI 0h and 6h) was “Strongly Reversible (BI0h,6h greater than 1 suggesting a strong preference for reversible mode of inhibition)”, the growth inhibitory effects [6] was “strong growth inhibitory effects” and the BI-0h ([7]; 0h post-washout) was 0.19. For the same compound, the BI-6h ([7]; 6h post-washout) was 0.13, the BI-0h [8, 24] was 0.81 and the BI-6h [8, 25] was 0.3. For the same compound, the Binding ([8]; class from BI 0h and 6h) was “Weakly Irreversible”, the BI-0h ([9]; 0h post-washout) was 0.03 and the BI-6h ([9]; 6h post-washout) was 0.18. It also gave a BI-0h ([10]; 0h post-washout) of 1.3, a BI-6h ([10]; 6h post-washout) of 0.85 and a BI-0h ([11]; 0h post-washout) of 0.45. It also gave a BI-6h ([11]; 6h post-washout) of 0.42, a BI-0h ([12]; 0h post-washout) of 1.09 and a BI-6h ([12]; 6h post-washout) of 0.8. For the same compound, the BI-0h ([13]; 0h post-washout) was 0.23, the BI-6h ([13]; 6h post-washout) was 0.27 and the BI-0h ([14]; 0h post-washout) was 0.68. It also gave a BI-6h ([14]; 6h post-washout) of 0.59, a BI-0h ([15]; 0h post-washout) of 0.74 and a BI-6h ([15]; 6h post-washout) of 1.13. The BI-0h ([16]; 0h post-washout) was 0.71, the BI-6h ([16]; 6h post-washout) was 0.78 and the “covalent adduct formation (mass shift)” value [17] was “formed covalent adducts”. For the same compound, the BI-0h ([18]; 0h post-washout) was 0.52, the BI-6h ([18]; 6h post-washout) was 0.76 and the BI-0h ([19]; 0h post-washout) was 0.66. The BI-6h ([19]; 6h post-washout) was 0.5, the IC50 [20] was under 10 nM and the BI-0h ([21]; 0h post-washout) was 0.19. The BI-6h ([21]; 6h post-washout) was 0.39, the “covalent adduct formation (mass shift)” value [22] was “formed covalent adducts” and the “covalent adduct formation (mass shift)” value [23] was “formed covalent adducts”.
